Assay results from ChEMBL document CHEMBL1275335, “Design and synthesis of 2-arylbenzimidazoles and evaluation of their inhibitory effect against Chlamydia pneumoniae” (J Med Chem, 2010).
Converted amounts (≈) assume the structure as drawn. The source made the active and inactive calls. No cut-off for these calls is given here.

Legend:
Chlamydia pneumoniae [1] = assay: Antibacterial activity against Chlamydia pneumoniae CWL029 infected in human HL cells assessed as inhibition of bacterial growth at 10 uM after 72 hrs by TR-FIA method; assay type: functional
Summary of the method: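 HL cells were seeded at 6×10^4/well in RPMI 1640 with 7.5% FBS, 2 mM glutamine and gentamicin, then infected 24 h later with CWL-029 at MOI 0.2 plus 0.5 μg/mL cycloheximide and centrifuged 1 h. Compounds were added in six replicates for 72 h at 37 C. After methanol fixation, wells were labelled with europium-conjugated chlamydial antibody (100 ng/mL, 30 min, 37 C) and read by time-resolved fluorescence; rifampicin 0.012 μM served as control.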

Chlamydia pneumoniae [2] = assay: Chlamydiostatic activity against Chlamydia pneumoniae CV6 infected in human Hep2 cells after 72 hrs by fluorescence assay; assay type: functional, HEp-2; conditions: CV6, 72 h
Summary of the method: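 Confluent HEp-2 monolayers on coverslips were centrifuged with C. pneumoniae CV-6 (10^3 IFU/mL; 1700g, 45 min, 35 C). Medium was replaced with MEM containing cycloheximide 1 μg/mL and serial 2-fold compound dilutions. After 72 h at 35 C, 5% CO2, inclusions were stained with fluorescein-conjugated anti-Chlamydia LPS mAb. MIC is the lowest concentration with no IFU; titrations were run in duplicate.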

[3] = Cytotoxicity against human HL cells assessed as cell viability at 10 uM after 72 hrs by celltiter-glo analysis; assay type: cell-based; conditions: read-out: Activity
Summary of the method: (§1)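 After 72 h, viability was measured as intracellular ATP by CellTiter-Glo luminescence after partial medium replacement. Results are expressed as a percentage of cells given DMSO-adjusted medium.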

Escherichia coli = assay: Antibacterial activity against Escherichia coli ATCC 25922 assessed as inhibition of bacterial growth at 50 uM after 18 hrs by photometric method; assay type: functional, organism-based
Summary of the method: (§2)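 Bacteria were dispensed with 0.01% resazurin and compound, reaching a final 50 μM; ampicillin 25 μM was the control. After 18 h at 37 C, resazurin was read photometrically at 600 nm.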

Chlamydia pneumoniae [4] = assay: Antibacterial activity against Chlamydia pneumoniae CV6 infected in human Hep2 cells assessed as minimal chlamydiocidal activity after 72 hrs by fluorescence assay; assay type: functional, HEp-2; conditions: CV6, 72 h
Summary of the method: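 CV-6 was grown in HEp-2 cells under 2-fold compound dilutions (MEM, cycloheximide 1 μg/mL, 72 h, 35 C). Drug medium was then removed, wells washed with PBS pH 7.4 and fed drug-free medium. Monolayers were disrupted, passed onto fresh monolayers, incubated and stained with fluorescein anti-LPS mAb. MCC is the lowest concentration giving no IFU in the antibiotic-free passage; run in duplicate.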

Staphylococcus aureus = assay: Antibacterial activity against Staphylococcus aureus ATCC 25923 assessed as inhibition of bacterial growth at 50 uM after 18 hrs by photometric method; assay type: functional; summary of the method: as §2
HL = assay: Cytotoxicity against human HL cells at 2.5 uM after 72 hrs by celltiter-glo analysis; assay type: cell-based; summary of the method: as §1

Row | Structure (SMILES) | inhibition at 10 µM (Chlamydia pneumoniae [1]) | MIC (Chlamydia pneumoniae [2]) | viability at 72 h, 10 µM [3] | growth inhibition (GI) (Escherichia coli) | MCC (Chlamydia pneumoniae [4]) | growth inhibition (GI) (Staphylococcus aureus) | Activity (HL)
1 | O=C(Nc1cccc(-c2nc3ccccc3[nH]2)c1)c1ccsc1 | 68% | > 196 µM | 98% | inactive | > 196 µM | inactive | Non-toxic
2 | Cc1ccc2[nH]c(-c3cccc(NC(=O)c4cccs4)c3)nc2c1 | 99% | 12.6 µM (≈ 4.2 µg/mL) | 95% | inactive | 12.6 µM | inactive | Non-toxic
3 | COc1ccccc1C(=O)Nc1cccc(-c2nc3ccccc3[nH]2)c1 | 0% |  | 107% | inactive |  | inactive | 
4 | COc1cccc(C(=O)Nc2cccc(-c3nc4ccccc4[nH]3)c2)c1 | 98% |  | 97% | inactive |  | inactive | 
5 | CC[C@H]1OC(=O)[C@H](C)[C@@H](O[C@H]2C[C@@](C)(OC)[C@@H](O)[C@H](C)O2)[C@H](C)[C@@H](O[C@@H]2O[C@H](C)C[C@H](N(C)C)[C@H]2O)[C@](C)(O)C[C@@H](C)C(=O)[C@H](C)[C@@H](O)[C@]1(C)O [ERYTHROMYCIN] |  | 0.17 µM (≈ 0.125 µg/mL) |  |  | 0.17 µM |  | 
6 | O=C(Nc1cccc(-c2nc3ccccc3[nH]2)c1)c1ccco1 | 45% |  | 98% | inactive |  | inactive | 
7 | O=C(Nc1cccc(-c2nc3ccccc3[nH]2)c1)c1ccccc1 | 99% |  | 98% | inactive |  | inactive | 
8 | O=C(Nc1cccc(-c2ncc[nH]2)c1)c1ccsc1 | 0% |  | 133% |  |  |  | 
9 | O=C(Nc1cccc(-c2ncc[nH]2)c1)c1cccs1 | 0% |  | 115% |  |  |  | 
10 | Cn1c(-c2cccc(NC(=O)c3cccs3)c2)nc2ccccc21 | 0% |  | 102% | inactive |  | inactive | 
11 | O=C(Nc1cccc(-c2nc3ccccc3[nH]2)c1)c1cccs1 | 89% | 196 µM (≈ 62.6 µg/mL) | 98% | inactive | > 196 µM | inactive | Non-toxic
12 | O=C(Cc1cccs1)Nc1cccc(-c2nc3ccccc3[nH]2)c1 | 70% |  | 107% | inactive |  | inactive | 
13 | Cn1cccc1C(=O)Nc1cccc(-c2nc3ccccc3[nH]2)c1 | 80% |  | 104% | inactive |  | inactive | 
14 | COc1ccc2[nH]c(-c3cccc(NC(=O)c4ccsc4)c3)nc2c1 | 73% | 12.6 µM (≈ 4.4 µg/mL) | 95% | inactive | 12.6 µM | inactive | Non-toxic
15 | Cc1ccccc1C(=O)Nc1cccc(-c2nc3ccccc3[nH]2)c1 | 99% | 6.1 µM (≈ 2 µg/mL) | 90% | inactive | 24.5 µM | inactive | Non-toxic
16 | O=C(Nc1cccc(-c2nc3ccccc3[nH]2)c1)c1ccoc1 | 78% |  | 101% | inactive |  | inactive | 
17 | O=C(Nc1cccc(-c2nc3cc(Cl)ccc3[nH]2)c1)c1cccs1 | 89% | 196 µM (≈ 69.4 µg/mL) | 92% | inactive | > 196 µM | inactive | Non-toxic
